Our source for the IC50 and T/C values is ChEMBL document CHEMBL1136012, “Synthesis and structure-activity relationships of novel 7-substituted 1,4-dihydro-4-oxo-1-(2-thiazolyl)-1,8-naphthyridine-3-carboxylic acids as antitumor agents. Part 1” (J Med Chem, 2002).

Converted amounts (≈) assume the structure as drawn.

Experiment [1] concerns P388. Briefly: Cytotoxic activity of compound against Murine P388 Leukemia. The format is functional, cell-based, Mus musculus. In outline:
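Murine P388 cells were cultured in EMEM with 10% FBS, 2 mM glutamine, 50 units/mL penicillin and 50 μg/mL streptomycin. They were seeded at (1–2) × 10^4 cells/mL without preincubation and exposed to varying concentrations for 72 h at 37 °C, 5% CO2. MTT was then added for 4 h, formazan dissolved in DMSO and read at 570/690 nm.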

The test system of experiment [2] is P388. Nature of the experiment: […] antitumor activity of compound against P388 leukemia cells at a dose of 50 mg/kg. It counts as functional, Mus musculus. In outline: (§1)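 In vivo study: BDF1 mice received 10^6 P388 leukemia cells ip as diluted ascites fluid. Test compounds were suspended in 0.4% CMC and given ip on days 1 and 5 after implantation, with seven mice per group. The endpoint is T/C% = median survival time of the treated group / median survival time of controls × 100.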

Experiment [3] deals with P388. Briefly: […] antitumor activity of compound against P388 leukemia cells at a dose of 3.13 mg/kg. It counts as functional, Mus musculus. The procedure, abridged:
as §1

The test system of experiment [4] is P388. Nature of the experiment: In vitro antitumor activity of compound against P388 leukemia cells at a dose of […] mg/kg. It counts as functional, Mus musculus. On the set-up: concentration or dose not given beside the values.
The subject of experiment [5] is P388. Briefly: […] antitumor activity of compound against P388 leukemia cells at a dose of 6.25 mg/kg. The format is functional, Mus musculus. The procedure, abridged:
as §1

Setting [6] is: Mus musculus, P388, read-out: IC50.

On to `Cc1cc(-n2cc(C(=O)O)c(=O)c3cc(F)c(N4CCC(N)C4)nc32)on1.Cl` (centres undefined), for which, in the experiment on P388 [1] (setting [6]), the IC50 was found to be 0.58 µg/mL.

For the compound `Cl.NC1C=CC[C@H]2CN(c3nc4c(cc3F)c(=O)c(C(=O)O)cn4-c3nccs3)C[C@@H]12` (some centres undefined), the IC50 with P388 [1] (setting [6]) came out at 0.15 µg/mL.

As to `Cl.O=C(O)c1cn(-c2nccs2)c2nc(-n3ccnc3)c(F)cc2c1=O`, the IC50 in the experiment with P388 [1] (setting [6]) was above 10 µg/mL.

As for `Cl.O=C(O)c1cn(-c2nccs2)c2nc(N3CC[C@@H](O)C3)c(F)cc2c1=O`, the IC50 with P388 [1] (setting [6]) came out at 0.065 µg/mL.

Regarding `Cl.NCC1CN(c2nc3c(cc2F)c(=O)c(C(=O)O)cn3-c2nccs2)C[C@H]1Cl` (some centres undefined), in the experiment on P388 [1] (setting [6]), the IC50 came to 0.156 µg/mL.

As for `Cl.N[C@@H]1CCN(c2nc3c(cc2F)c(=O)c(C(=O)O)cn3-c2nccs2)C1`, the IC50 with P388 [1] (setting [6]) was 0.016 µg/mL.

In the case of `CN(C)C1CCN(c2nc3c(cc2F)c(=O)c(C(=O)O)cn3-c2nccs2)C1.Cl` (centres undefined), the T/C is reported as 225% in the experiment with P388 [2], 138% in the experiment on P388 [3] and 175% in the experiment with P388 [4]. The IC50 in the experiment on P388 [1] (setting [6]) worked out at 0.057 µg/mL.

Consider `Cl.NC1CCN(c2nc3c(cc2F)c(=O)c(C(=O)O)nn3-c2nccs2)C1` (centres undefined), for which the IC50 with P388 [1] (setting [6]) is above 10 µg/mL.

As for `COc1ccccc1N1CCN(c2nc3c(cc2F)c(=O)c(C(=O)O)cn3-c2nccs2)CC1.Cl`, the IC50 in the experiment with P388 [1] (setting [6]) is above 1 µg/mL.

`Cl.O=C(O)c1cn(-c2nccs2)c2nc(N3CCCC3)c(F)cc2c1=O`: the IC50 with P388 [1] (setting [6]) stood at 0.08 µg/mL.

Consider `Cl.O=C(O)c1cn(-c2nccs2)c2nc(N3CCSCC3)c(F)cc2c1=O`, for which the concentration for half-maximal inhibition (IC50) in the experiment on P388 [1] (setting [6]) amounted to 1.74 µg/mL.

For the compound `CO[C@@H]1CN(c2nc3c(cc2F)c(=O)c(C(=O)O)cn3-c2nccs2)C[C@@H]1N.Cl`, the IC50 in the experiment on P388 [1] (setting [6]) amounted to 0.084 µg/mL.

With `Cc1csc(-n2cc(C(=O)O)c(=O)c3cc(F)c(N4CCC(N)C4)nc32)n1.Cl` (centres undefined), the IC50 in the experiment on P388 [1] (setting [6]) turned out to be 0.051 µg/mL.

Take `CC(C)(C)c1csc(-n2cc(C(=O)O)c(=O)c3cc(F)c(N4CCC(N)C4)nc32)n1.Cl` (centres undefined): the IC50 in the experiment with P388 [1] (setting [6]) is 0.88 µg/mL.

For the compound `CN1CC=C2CN(c3nc4c(cc3F)c(=O)c(C(=O)O)cn4-c3nccs3)CC21.Cl` (centres undefined), the IC50 in the experiment with P388 [1] (setting [6]) came to 0.038 µg/mL.

With `COc1cccc2c1C(=O)c1c(O)c3c(c(O)c1C2=O)C[C@@](O)(C(=O)CO)C[C@@H]3O[C@H]1C[C@H](N)[C@H](O)[C@H](C)O1` [DOXORUBICIN], the figures for the T/C with P388 [5] and in the experiment on P388 [3] were 293% and 235%, respectively. In addition, in the experiment with P388 [1] (setting [6]), the IC50 was found to be 0.004 µg/mL (≈ 7.36 nM).

With `Cl.Cn1nccc1-n1cc(C(=O)O)c(=O)c2cc(F)c(N3CCC(N)C3)nc21` (centres undefined), in the experiment on P388 [1] (setting [6]), the IC50 was above 10 µg/mL.

For the compound `C[C@@H]1CN(c2nc3c(cc2F)c(=O)c(C(=O)O)cn3-c2nccs2)C[C@@H]1N.Cl`, the IC50 with P388 [1] (setting [6]) amounted to 0.057 µg/mL.

Take `CO[C@@H]1CN(c2nc3c(cc2F)c(=O)c(C(=O)O)cn3-c2nccs2)C[C@H]1N.Cl`: the IC50 in the experiment with P388 [1] (setting [6]) was 0.068 µg/mL.

As to `Cl.NC1CCN(c2nc3c(cc2F)c(=O)c(C(=O)O)cn3-c2nc3ccccc3s2)C1` (centres undefined), in the experiment on P388 [1] (setting [6]), the IC50 worked out at 0.049 µg/mL.

Regarding `COc1cnc(-n2cc(C(=O)O)c(=O)c3cc(F)c(N4CCC(N)C4)nc32)s1.Cl` (centres undefined), the IC50 with P388 [1] (setting [6]) was 0.35 µg/mL.

Consider `Cl.NC1CCN(c2c(F)cc3c(=O)c(C(=O)O)cn(-c4nccs4)c3c2F)C1` (centres undefined), for which, in the experiment on P388 [1] (setting [6]), the IC50 turned out to be 55 µg/mL.

On to `Cc1nc(-n2cc(C(=O)O)c(=O)c3cc(F)c(N4CCC(N)C4)nc32)sc1C.Cl` (centres undefined), for which, in the experiment on P388 [1] (setting [6]), the IC50 is 0.18 µg/mL.

In turn, `CO[C@H]1CN(c2nc3c(cc2F)c(=O)c(C(=O)O)cn3-c2nccs2)C[C@@H]1N.Cl` (stereo in doubt; (S,S)-43j) yielded an IC50 in the experiment with P388 [1] (p388) of 0.023 µg/mL.

`Cl.O=C(O)c1cn(-c2nccs2)c2nc(N3C[C@@H]4CCCN[C@@H]4C3)c(F)cc2c1=O`: in the experiment on P388 [1] (setting [6]), the IC50 worked out at 0.304 µg/mL.

Take `Cl.NC1(CO)CCN(c2nc3c(cc2F)c(=O)c(C(=O)O)cn3-c2nccs2)C1` (centres undefined): the IC50 with P388 [1] (setting [6]) worked out at 0.084 µg/mL.

As to `Cl.NCC1=CCN(c2nc3c(cc2F)c(=O)c(C(=O)O)cn3-c2nccs2)C1`, the IC50 in the experiment on P388 [1] (setting [6]) was 0.084 µg/mL.

Turning to `Cl.NCCNc1nc2c(cc1F)c(=O)c(C(=O)O)cn2-c1nccs1`, the IC50 with P388 [1] (setting [6]) is above 10 µg/mL.

In the case of `Cl.NCC1CN(c2nc3c(cc2F)c(=O)c(C(=O)O)cn3-c2nccs2)CCO1` (centres undefined), in the experiment on P388 [1] (setting [6]), the IC50 amounted to 1.73 µg/mL.

In general, IC50 refers to the point on the concentration scale where inhibition reaches its midpoint. By T/C is commonly meant the ratio of treated to control.
